Test results published in ChEMBL document CHEMBL4368867 (Medchemcomm, 2018).
pIC50: −log10 of the molar value.

Legend:
Carbonic anhydrase 9 = Carbonic anhydrase 9 (Homo sapiens, UniProt Q16790); assay: Inhibition of human carbonic anhydrase-9 incubated for 15 mins prior to testing by stopped-flow CO2 hydration assay
Carbonic anhydrase 1 = Carbonic anhydrase 1 (Homo sapiens, UniProt P00915); assay: Inhibition of human erythrocyte carbonic anhydrase-1 incubated for 15 mins prior to testing by stopped-flow CO2 hydration assay
Carbonic anhydrase 1, sequence (P00915 whole entry): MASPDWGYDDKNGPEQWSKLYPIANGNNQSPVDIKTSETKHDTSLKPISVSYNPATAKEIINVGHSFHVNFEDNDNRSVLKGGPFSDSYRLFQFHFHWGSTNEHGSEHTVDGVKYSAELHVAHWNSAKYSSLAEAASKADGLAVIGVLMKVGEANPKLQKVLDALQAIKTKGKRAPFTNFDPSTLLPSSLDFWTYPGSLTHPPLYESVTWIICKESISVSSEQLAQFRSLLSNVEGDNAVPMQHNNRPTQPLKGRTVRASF

Carbonic anhydrase 2 = Carbonic anhydrase 2 (Homo sapiens, UniProt P00918); assay: Inhibition of recombinant human carbonic anhydrase-2 expressed in Escherichia coli incubated for 15 mins prior to testing by stopped-flow CO2 hydration assay
Homo sapiens [1] = organism: Homo sapiens; assay: Selectivity ratio of IC50 for human erythrocyte carbonic anhydrase-1 to IC50 for human carbonic anhydrase-9
Method in brief: (§1)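 Ratio of the CA I or CA II IC50 to the CA IX IC50. hCA IX was purified recombinant protein; CA I and CA II were commercial. Enzyme levels were 50 ng µL−1 for CA I, 1 ng µL−1 for CA II and 3 ng µL−1 for CA IX. Inhibitor in DMSO was preincubated with enzyme for 15 min. Activity was read as stopped-flow CO2 hydration or initial 4-nitrophenyl acetate hydrolysis rates. Triplicates per concentration, mean reported.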

Homo sapiens [2] = organism: Homo sapiens; assay: Selectivity ratio of IC50 for recombinant human carbonic anhydrase-2 expressed in Escherichia coli to IC50 for human carbonic anhydrase-9; method in brief: as §1

SMILES | pIC50 (Carbonic anhydrase 9) | pIC50 (Carbonic anhydrase 1) | pIC50 (Carbonic anhydrase 2) | Ratio IC50 (Homo sapiens [1]) | Ratio IC50 (Homo sapiens [2])
COc1ccc(C(=O)NC(=S)Nc2ccc(S(N)(=O)=O)cc2)cc1 | 9.33 | 6.16 | 7.59 | 1480 | 54.4
COc1ccc(C(=O)NC(=S)Nc2cccc(S(N)(=O)=O)c2)cc1 | 7.59 | 6.18 | 6.04 | 26.1 | 35.6
NS(=O)(=O)c1cccc(NC(=S)NC(=O)c2ccccc2)c1 | 7.59 | 6.06 | 6.78 | 33.7 | 6.47
NS(=O)(=O)c1cccc(NC(=S)NC(=O)c2ccc(Cl)cc2Cl)c1 | 8.35 | 5.87 | 6.02 | 304 | 215
NS(=O)(=O)c1ccc(NC(=S)NC(=O)c2ccc([N+](=O)[O-])cc2)cc1 | 9.32 | 6.30 | 6.13 | 1050 | 1560
NS(=O)(=O)c1cccc(NC(=S)NC(=O)c2ccc(Cl)cc2)c1 | 7.37 | 5.81 | 6.62 | 36.5 | 5.67

Second part, the molecule after the results:

pIC50 (Carbonic anhydrase 9) | pIC50 (Carbonic anhydrase 1) | pIC50 (Carbonic anhydrase 2) | Ratio IC50 (Homo sapiens [1]) | Ratio IC50 (Homo sapiens [2]) | SMILES
7.72 | 6.11 | 6.56 | 40.7 | 14.6 | NS(=O)(=O)c1cccc(NC(=S)NC(=O)c2ccccc2Cl)c1
9.52 | 6.57 | 8.68 | 889 | 6.97 | COc1ccccc1C(=O)NC(=S)Nc1ccc(S(N)(=O)=O)cc1
7.26 | 7.35 | 7.68 | 0.82 | 0.38 | COc1ccccc1C(=O)NC(=S)Nc1cccc(S(N)(=O)=O)c1
< 6.98 | 7.22 | 6.85 | – | – | NS(=O)(=O)c1cccc(NC(=S)NC(=O)c2ccc([N+](=O)[O-])cc2)c1
8.38 | 6.37 | 7.89 | 102 | 3.13 | NS(=O)(=O)c1ccc(NC(=S)NC(=O)c2ccc(Cl)cc2)cc1
9.92 | 6.20 | 7.93 | 5270 | 98.5 | NS(=O)(=O)c1ccc(NC(=S)NC(=O)c2ccc(Cl)cc2Cl)cc1
8.47 | 6.18 | 7.64 | 193 | 6.68 | NS(=O)(=O)c1ccc(NC(=S)NC(=O)c2ccccc2Cl)cc1
